High-throughput results from PubChem.
CASP6 VEID inh: caspase-6 (human) enzyme inhibition; inhibition, % at 12.5 µM; actives 0.53% (n = 350,000); P55212; purified caspase-6, Z-VEID-R110 cleavage fluorescence;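 active = mean inhibition across replicates at least about 35%, with every replicate also reaching that limit, limit read from the data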;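 note: 0% = median of neutral control wells and 100% = no fluorescence left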
Target sequence (P55212 24-179 limits assumed): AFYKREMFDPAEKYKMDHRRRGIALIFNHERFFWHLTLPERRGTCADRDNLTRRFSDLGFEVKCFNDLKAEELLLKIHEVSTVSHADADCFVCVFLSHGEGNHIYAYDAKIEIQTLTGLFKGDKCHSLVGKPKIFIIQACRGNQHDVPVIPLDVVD
Target sequence (P55212 194-293 limits assumed): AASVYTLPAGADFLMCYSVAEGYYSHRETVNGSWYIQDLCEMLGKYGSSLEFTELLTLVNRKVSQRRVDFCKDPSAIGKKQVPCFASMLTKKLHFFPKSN
NSD2 inh: inhibitors of human histone methyltransferase NSD2. inhibition, % at 12.5 µM. actives 0.54% (n = 310,000). NSD2 peptide methylation, AlphaScreen, 120 min. O96028. AID 743445
DNMT1 inh: inhibitors of human DNMT1 | P26358 | DNMT1 molecular beacon, Hinp1I cleavage, fluorescence | inhibition (reported as % activation of signal), % at 10 µM | actives 0.83% (n = 360,000)
HCV NS3 hel inh: inhibitors of Hepatitis C virus NS3 helicase. NS3 helicase DNA unwinding, Cy5 molecular beacon fluorescence. inhibition, % at 10.9 µM. actives 0.56% (n = 290,000);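 active = inhibition above the mean of all tested compounds plus 3 SD, set per campaign, cut at about 35% in these data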;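 note: 0% = DMSO wells and 100% = thioflavine S control wells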
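Assay system – hepatitis C virus NS3 helicase domain fragment enzyme · Buffer or medium – MOPS pH 6.5, MgCl2, DTT, Tween20, BSA · Reagent – Cy5/quencher beacon DNA duplex and ATP to start · Compound – single 10.9 µM dose · Timing – 1 h at 25 °C · Technique – Cy5 beacon fluorescence read at start and 1 h · Measure – % inhibition of unwinding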
DNMT1 confirm: confirmation of human DNMT1 inhibitors | inhibition, % at 10 µM | actives 8% (n = 2,300) | DNMT1 molecular beacon HinP1I cleavage, fluorescence | shares compounds with DNMT1 inh;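 active = average inhibition of at least 30% in the single-concentration confirmation test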
Beacon interf: shows spectral interference in the DNMT1 beacon assay. AID 602387. actives 1% (n = 2,300). activation (fluorescence interference), % at 10 µM. shares compounds with DNMT1 inh. DNMT1 molecular beacon spectral interference counterscreen, fluorescence 485/520;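 active = activation of at least 30% at 10 µM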;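 note: DNMT1 catalytic domain with a HinP1I cleavage step and a FAM/dabcyl DNA beacon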
An asterisk follows results filed as active; nt = no result given. This is a sample that favours compounds with a hit; in the whole collection about 1.5% have one here. Cut-off read from the data, not from the text of the source, unless noted: active = inhibition above about 50%; inactive = the rest.

SMILES | CASP6 VEID inh | NSD2 inh | DNMT1 inh | HCV NS3 hel inh | DNMT1 confirm | Beacon interf
Cc1cc(C)n(-c2nc(N(c3ccccc3)c3ccccc3)nc(-n3nc(C)cc3C)n2)n1 | nt | nt | -3 | -11 | nt | nt
CN1CCN(C(=O)C[C@@H]2CC[C@@H]3[C@H](COC[C@H](O)CN3S(=O)(=O)c3cccc(Cl)c3)O2)CC1 | 1 | nt | nt | nt | nt | nt
COc1ccc2cc(C(=O)Nc3ccc(Cl)cc3)sc(=O)c2c1OC | nt | -1 | 57* | -10 | 14 | 0
CN(/N=C/c1ccc(-c2ccc([N+](=O)[O-])cc2)o1)c1ccccc1 | 1 | 1 | -1 | -13 | nt | nt
COc1cccc(C(=O)Nc2ccc3c(c2)C(=O)c2ccccc2C3=O)c1 | -6 | 6 | 74* | 1 | 8 | -1
CCCNC(=O)N1CC2(CN(C(=O)Cc3cccnc3)C2)c2c([nH]c3cc(OC)ccc23)[C@@H]1CO | -1 | nt | nt | nt | nt | nt
O=C(O)c1cccc(-n2cccc2/C=C2\SC(=O)N(Cc3ccccc3F)C2=O)c1 | 86* | 10 | 91* | 21 | 6 | 0
C[C@H](CO)N1C[C@H](C)[C@H](CN(C)Cc2ccc(Cl)c(Cl)c2)OCCCC[C@H](C)Oc2ccc(NC(=O)Nc3ccccc3)cc2C1=O | 0 | nt | nt | nt | nt | nt
O=C(C1=C(O)C(=O)N(Cc2ccco2)C1c1cccc(O)c1)c1ccco1 (stereo not drawn) | nt | -3 | 81* | 5 | 1 | 1
O=C(N/N=C/c1cc2c(cc1Cl)OCO2)c1ccccn1 | -1 | 0 | -1 | 3 | nt | nt
O=C(NCc1ccncn1)[C@@H]1[C@@H](CO)[C@@H]2Cn3c(ccc(-c4ccccc4)c3=O)[C@@H]2N1CC1CC1 | 5 | nt | nt | nt | nt | nt
Clc1ccc2c(N/N=C/c3cccc(Br)c3)ccnc2c1 | 0 | 1 | 80* | -24 | 4 | 3
C=CCn1c(CSc2ccccc2[N+](=O)[O-])n[nH]c1=S | 1 | 11 | 70* | 31 | 0 | -3
Cc1cc(/C=N/Nc2ccc([N+](=O)[O-])cn2)c(C)n1-c1ccc(C(=O)O)cc1 | 43* | 1 | 61* | 32 | 4 | 1
O=C1NN(c2ccccc2)C(=O)/C1=C\c1ccc2c(c1)OCO2 | 3 | 0 | -10 | 31 | nt | nt
COc1cccc(-c2ccc([C@H]3[C@H](CO)N4C(=O)CN(C(=O)C5CC5)C[C@@H]34)cc2)c1 | 2 | nt | nt | nt | nt | nt
C[C@H]1CN([C@@H](C)CO)C(=O)c2cccc(NS(=O)(=O)c3ccc(Cl)cc3)c2O[C@H]1CN(C)C(=O)Nc1ccc(F)cc1 | -2 | nt | nt | nt | nt | nt
Cc1ccc(CCNC(=O)c2cc(C)nn2-c2ccccc2)cc1 | -2 | nt | 61* | -7 | 2 | 1
O=C(Cn1c2ccccc2c(=O)c2ccccc21)N/N=C/c1cc([N+](=O)[O-])ccc1N1CCCCCC1 | nt | nt | 72* | 1 | 4 | 5
COc1ccc(NC(=O)/C(C#N)=C\c2ccc(Br)o2)cc1 | 45* | -2 | 79* | 20 | 3 | 1
O=C(Cc1ccncc1)N[C@H]1CC[C@@H](CCn2cc(-c3ccccc3F)nn2)O[C@H]1CO | 0 | nt | nt | nt | nt | nt
CC(C)NC(=O)Nc1ccc2c(c1)C(=O)N([C@H](C)CO)C[C@@H](C)[C@H](CN(C)S(=O)(=O)c1ccccc1)O2 | -1 | nt | nt | nt | nt | nt
COc1cc(F)c(C2=CC(=O)C[C@H](c3ccc4c(c3)OCO4)C2)cc1F | 2 | nt | -1 | nt | nt | nt
Cc1ccc(NC(=O)CSc2nsc(SCC(=O)Nc3ccc(C)cc3C)c2C#N)c(C)c1 | -1 | 5 | 52* | -13 | 3 | 3
Cc1cc2cc(CNC(=O)Nc3ccc(Cl)c(Cl)c3)ccc2n1C | 0 | nt | 58* | 0 | 7 | 5
SMILES | CASP6 VEID inh | NSD2 inh | DNMT1 inh | HCV NS3 hel inh | DNMT1 confirm | Beacon interf
C[C@H](O)C#Cc1cnc2c(c1)C(=O)N([C@@H](C)CO)C[C@H](C)[C@@H](CN(C)C(=O)Cc1ccncc1)O2 | 0 | nt | nt | nt | nt | nt
CC(=O)Nc1cc(=O)c2cccnc2[nH]1 | 20 | nt | 63* | nt | 16 | 7
O=c1cc(-c2ccsc2)oc2cc(-c3ccc4c(c3)OCO4)ccc12 | 0 | nt | 61* | nt | 0 | -1
COc1ccc(C(=O)Nc2ccc(N3CCCC3)cc2)cc1 | nt | 2 | 86* | -21 | 4 | 1
Cc1ccc(CSc2nnc(SCC(=O)N/N=C/c3c[nH]c4ccccc34)s2)cc1 | 4 | 0 | 62* | 22 | 14 | -2
CCCN(CC(=O)Nc1ccccc1OC)C(=O)c1ccc(S(=O)(=O)Nc2ccccc2)cc1 | 0 | 1 | 62* | nt | 1 | -8
CN1CCN(C(=O)C[C@@H]2C=C[C@@H](NC(=O)Nc3ccccc3F)[C@@H](CO)O2)CC1 | -1 | nt | nt | nt | nt | nt
COc1cccc(OC)c1OC(=O)C1CC(=O)N(c2ccc3c(c2)OCCO3)C1 (stereo not drawn) | 19 | 2 | 53* | nt | 2 | 0
CO[C@H]1CN(C)C(=O)c2ccc(NC(=O)c3ccccc3F)cc2OC[C@@H](C)N(CC2CC2)C[C@@H]1C | -3 | nt | nt | nt | nt | nt
COc1ccc(CN(C)C[C@@H]2Oc3c(NC(=O)NC4CCCCC4)cccc3C(=O)N([C@H](C)CO)C[C@H]2C)cc1 | 2 | nt | nt | nt | nt | nt
O=C(N/N=C\c1ccc(-c2ccc([N+](=O)[O-])cc2)o1)c1ccc2c(c1)OCO2 | nt | -2 | 46 | -3 | nt | nt
CC(=O)N1CCN(C2=Nc3cccc4cccc2c34)CC1 | nt | nt | 1 | 1 | nt | nt
COc1ccc(NC(=O)N(C)C[C@@H]2Oc3cc(-c4cccc(C(=O)N(C)C)c4)ccc3S(=O)(=O)N([C@@H](C)CO)C[C@@H]2C)cc1 | -2 | nt | nt | nt | nt | nt
Cc1ccc(/C=C2\SC(N3CCN(C(c4ccccc4)c4ccccc4)CC3)=NC2=O)o1 | nt | 0 | 79* | 13 | -4 | -5
COc1ccccc1S(=O)(=O)N[C@H]1C=C[C@H](CC(=O)N2CCOCC2)O[C@@H]1CO | -5 | nt | nt | nt | nt | nt
O=C(C[C@H]1CC[C@H]2[C@@H](COC[C@H](O)CN2Cc2cc(F)ccc2F)O1)N[C@H]1CCN(Cc2ccccc2)C1 | -16 | nt | nt | nt | nt | nt
Cc1cc2cc(C)c3nnc(SCC(=O)Nc4ccc(S(=O)(=O)N5CCCCC5)cc4)n3c2cc1C | 0 | 3 | 56* | 14 | 2 | 0
Nc1c(C(=O)NCc2ccccc2)c2nc3ccccc3nc2n1-c1ccc2c(c1)OCO2 | nt | 0 | 56* | 6 | 1 | 2
COC(=O)C(C)Oc1ccc2c(c1)O/C(=C\c1ccco1)C2=O (stereo not drawn) | 5 | 4 | 5 | 33 | nt | nt
Cc1ccc(-c2nc3c(c(=O)[nH]c(=O)n3Cc3ccccc3)n2C)o1 | 21 | 1 | 70* | 16 | 4 | 0
C[C@H](CO)N1C[C@H](C)[C@H](CN(C)S(C)(=O)=O)Oc2c(NC(=O)NC3CCCCC3)cccc2C1=O | 3 | nt | nt | nt | nt | nt
Cc1cccc(/C=C\c2nc3ccccc3c(=O)[nH]2)c1 | 1 | -2 | 1 | -14 | nt | nt
C[C@H]1CN([C@@H](C)CO)C(=O)c2cccc(NC(=O)CCCCCC(=O)Nc3ccccc3N)c2O[C@H]1CN(C)S(=O)(=O)c1ccc(F)cc1 | 0 | nt | nt | nt | nt | nt
COc1c(O)cc2oc(-c3ccc(O)cc3)cc(=O)c2c1O | 4 | nt | 2 | nt | nt | nt
